Compound activity (PubChem BioAssay)
Most compounds without a hit are left out; they make up all but 0.92% or so of the library.
Glyco luc inh: N-linked glycosylation inhibition; D54 ERlucT glycosylation luciferase reporter, 24 h; percent of 100 nM tunicamycin response; reporter increase, % at 12.5 µM; 0.23% of 360,000 active; AID 588692;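 active = mean luciferase reporter signal, scaled so untreated is 0 and the glycosylation-blocking control 100, at or above a set limit in every replicate; inconclusive = mean reaches the limit but not every replicate does; inactive = mean below the limit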;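 note: luciferase carries N-glycosylation sites so blocking glycosylation raises the light; 0% = median of neutral control wells and 100% = median of 100 nM tunicamycin wells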
RAD54 inh: blocks human RAD54 Holliday junction branch migration; FAM/BHQ fluorescence; 0.14% of 360,000 active; inhibition, % at 10.4 µM; Q92698;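 active = mean normalized replicate activity at least 40 and at least half of replicates scoring 40 or more; inconclusive = only one of the two criteria met; inactive = mean below 40 and under half of replicates reaching 40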;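 note: 0% = median of neutral control wells and 100% = median of positive control wells; inhibitors cause a drop in the FAM fluorescence signal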
Target sequence (Q92698 whole entry, looked up): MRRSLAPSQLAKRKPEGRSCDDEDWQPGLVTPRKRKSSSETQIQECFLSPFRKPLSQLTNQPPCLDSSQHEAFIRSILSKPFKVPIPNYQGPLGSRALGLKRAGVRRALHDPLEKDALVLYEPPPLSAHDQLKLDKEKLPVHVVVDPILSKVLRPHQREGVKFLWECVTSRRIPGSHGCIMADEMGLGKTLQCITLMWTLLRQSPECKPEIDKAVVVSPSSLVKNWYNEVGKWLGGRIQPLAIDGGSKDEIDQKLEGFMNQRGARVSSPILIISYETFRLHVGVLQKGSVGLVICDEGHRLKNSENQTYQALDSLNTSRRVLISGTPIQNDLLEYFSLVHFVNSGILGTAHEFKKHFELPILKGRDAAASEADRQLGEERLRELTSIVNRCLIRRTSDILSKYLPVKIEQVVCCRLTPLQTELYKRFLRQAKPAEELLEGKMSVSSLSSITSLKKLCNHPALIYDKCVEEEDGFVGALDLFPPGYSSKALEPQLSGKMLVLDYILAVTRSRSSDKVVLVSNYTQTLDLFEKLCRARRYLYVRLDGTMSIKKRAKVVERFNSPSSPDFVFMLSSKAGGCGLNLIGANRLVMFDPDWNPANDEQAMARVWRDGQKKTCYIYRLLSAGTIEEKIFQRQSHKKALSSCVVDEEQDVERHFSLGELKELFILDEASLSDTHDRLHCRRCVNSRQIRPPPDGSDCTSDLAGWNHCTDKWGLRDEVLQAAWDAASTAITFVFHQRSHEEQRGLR
RAD52 inh: RAD52 (human) annealing inhibition. inhibition, % at 18.7 µM. AID 651710. recombinant RAD52 DNA annealing, FRET fluorescence. 0.46% of 360,000 active;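 active = every replicate showing at least 50% inhibition; inconclusive = mean inhibition at least 50% but not in every replicate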
AF4-AF9 inh: inhibitors of human MLL-AF4/AF9 interaction; P42568; AlphaScreen, biotin-AF4 peptide binding to FLAG-AF9; inhibition, % at 10 µM; 0.47% of 350,000 active;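 active = every replicate reaching a set inhibition limit, whatever the replicate mean, cut at about 25% in these data; inconclusive = mean inhibition reaches that limit but some replicates miss it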;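 note: 0% = plate neutral control median and 100% = total signal loss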
FN deposition inh: fibronectin deposition inhibition; AH1F fibroblasts, Alexa488-fibronectin deposition fluorescence, overnight; inhibition, % at 12.6 µM; 0.086% of 350,000 active; AID 743247;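 active = mean inhibition across replicates of 30% or more, regardless of how many single replicates reach that level; inconclusive = mean under 30% yet at least half of replicates reach 30%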;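 note: positive control wells lacked labelled fibronectin entirely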
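Material: AH1F fibroblast monolayer depositing Alexa488-labelled fibronectin into matrix / Amount: 10000 AH1F cells per well / Signal: fluorescence 485/525 nm / Medium: DMEM, 2% serum / Compound: single dose, pinned / Incubation: 1 h cell adhesion before compound, then overnight fibronectin incubation / Reagent: Alexa488-FN, 24 nM final / Read-out: inhibition of fibronectin deposition signal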
An asterisk follows results filed as active; ? = inconclusive; . = no result given; ! = not confirmed by another sample.

SMILES | Glyco luc inh | RAD54 inh | RAD52 inh | AF4-AF9 inh | FN deposition inh
Cc1ccc(C23CC4CC(CC(CN)(C4)C2)C3)cc1 | -1 | . | 4 | 2 | 1
C[C@H]1CN([C@@H](C)CO)C(=O)c2cc(NC(=O)CCCN(C)C)ccc2O[C@H]1CN(C)CC1CCCCC1 | . | 7 | -11 | -1 | .
C[C@@H]1CN([C@@H](C)CO)C(=O)c2cc(NS(=O)(=O)c3ccc(Cl)cc3)ccc2O[C@H]1CN(C)Cc1ccccc1 | . | 2 | 13 | 25* | .
CN1CCN(C2=C(NS(=O)(=O)c3ccccc3)C(=O)c3ccccc3C2=O)CC1 | 0 | . | . | . | .
CSc1ccccc1C(=O)C1CCCN(C(=O)CCc2cccnc2)C1 (centres undefined) | 0 | -6 | 0 | 2 | 45*
CSc1nc(C)c2c(n1)N(c1ccc(F)cc1)CC2 | -2 | . | . | . | .
COc1ccc(NC(=O)N(C)C[C@@H]2Oc3ncc(-c4cccnc4)cc3C(=O)N([C@@H](C)CO)C[C@@H]2C)cc1 | . | 2 | -12 | -7 | .
C(=C\c1ccncc1)/c1ccccc1 | -1 | 5 | 2 | 6 | -3
CC#CC#Cc1cccc(=O)o1 | 36* | 0 | -5 | -1 | -3
CCC(CNc1cc(OC)cc2cccnc12)NC1CCCCC1 (centres undefined) | 1 | . | 36 | 56* | -2
CC(=O)N1CC2(C1)[C@H](c1ccc(-c3ccc(C#N)cc3)cc1)[C@H](CO)N2CCC(F)(F)F | . | . | -18 | -2 | .
C[C@H]1CCCCO[C@@H](CN(C)C(=O)Nc2ccc(F)cc2)[C@@H](C)CN([C@@H](C)CO)C(=O)c2cc(NC(=O)Nc3ccccc3)ccc2O1 | . | 24 | 41 | -5 | 11
Cc1ccc2nc(Nc3nc(-c4ccccc4)cc(=O)[nH]3)nc(C)c2c1 | 3 | 3 | . | . | .
Oc1cccc(CN2CCOCC2)c1O | -3 | -7 | -6 | -2 | .
O=C(C1CCC1)N1C[C@@H]2N[C@H](C1)C2c1ccc(-c2cccc(F)c2)cc1 (some centres undefined) | . | . | 10 | 4 | 4
CC(C)NC(=O)N(C)C[C@@H]1Oc2ncc(C#CC3(O)CCCC3)cc2C(=O)N([C@@H](C)CO)C[C@@H]1C | . | 6 | 23 | -1 | -2
CCN(CC)c1ccc(/C=C2\C(=O)N(c3nnc(C)c(=O)[nH]3)N=C2C)cc1 | 43* | 7 | -61 | -3 | 3
O=S(=O)(NC[C@@H]1CC[C@@H]2[C@@H](CN2Cc2ccccc2C(F)(F)F)O1)c1ccccc1 | . | . | -5 | -4 | .
NC(=O)CC(NC(=O)Cc1ccc(Cl)cc1)c1ccc(NC2CCCCC2)c([N+](=O)[O-])c1 (centres undefined) | 45* | -3 | -132 | -24 | -10
O=C(Nc1ccccc1)[C@@H]1[C@@H](CO)[C@@H]2Cn3c(cccc3=O)[C@@H]2N1Cc1ccccc1Cl | . | 9 | -9 | 2 | .
COc1ccc(NCC(O)Cn2c(C)c(C)c3ccccc32)cc1 (centres undefined) | 4 | . | 5 | 21 | 10
Cc1ccc(S(=O)(=O)c2cc3c(=O)n4ccccc4nc3n(CCc3ccccc3)c2=N)cc1 | 69* | -8 | -33 | -14 | 3
COc1ccc([C@H]2CC=CC[C@H](C)Oc3ccccc3C(=O)N(C)[C@@H](C)C(=O)N2)c(OC)c1 (mixture of isomers) | . | . | . | . | -8
CN1c2ccc(C3=CCCCC3)cc2[C@@H]2[C@@H](CCN2C(=O)C2CCC2)[C@@H]1CO | . | . | -4 | 28* | -5
O=C(C[C@H]1CC[C@@H]2[C@H](COC[C@@H](O)CN2C(=O)Nc2ccccc2)O1)NCCc1ccncc1 | . | 2 | 7 | -2 | -14
SMILES | Glyco luc inh | RAD54 inh | RAD52 inh | AF4-AF9 inh | FN deposition inh
O=C(Nc1nnc(S(=O)(=O)N2CCOCC2)s1)c1ccccc1 | 1 | -12 | -10 | 47* | -7
CCC(=O)N1CCC2(CC1)CN(CC1CCCCC1)[C@@H](CO)c1c2c2ccc(OC)cc2n1C | . | . | . | 8 | .
CC1(C)Cc2c(c(N3CCOCC3)nc3sc4c(NCC5CCCO5)nnnc4c23)CS1 (centres undefined) | -3 | -30 | -10 | 26* | 20
COc1ccc2c3c(n(C)c2c1)[C@H](CO)NCC31CN(Cc2ccc(-c3ccccn3)cc2)C1 | . | . | 89* | 47* | -4
CC(=O)N1CC[C@@H]2[C@@H](CO)N(C)c3ccc(-c4ccccc4)cc3[C@@H]21 | . | 4 | -11 | 5 | -9
Cc1ccc(-c2csc(NC(=O)C[n+]3cc(-c4ccc(C)cc4)n4c3CCC4)n2)cc1 | 2 | . | 26 | ? | -2
O=C(c1ccc(Cl)cc1)C(CN1CCCC1)c1ccccc1 (centres undefined) | -12 | -6 | 10 | 7 | 53*
CCC(=O)Nc1ccc2c(c1)C(=O)N(C)C[C@H](OC)[C@H](C)CN(C(=O)CN(C)C)[C@H](C)CO2 | . | . | . | . | -18
Cc1cc(C)nc(/N=C(\N)Nc2cccc(OCc3ccccc3)c2)n1 | 20 | -1 | 49 | 6 | -3
COc1ccc(NC(=O)Nc2ccc3c(c2)C(=O)N([C@H](C)CO)C[C@@H](C)[C@H](CN(C)Cc2ccc4c(c2)OCO4)OCCCC[C@@H](C)O3)cc1 | . | 2 | 2 | 27* | .
O=C(NCCCCNC(=O)C(F)(F)F)C(F)(F)F | 1 | . | -1 | 25* | 5
Cc1ccc(S(=O)(=O)N2[C@@H]3CNC[C@H]2C3c2ccc(-c3cccc(C)c3)cc2)cc1 (some centres undefined) | . | . | 51*! | 4 | -6
N=C(N)c1ccc(N)cc1 | 0 | 47 | 100* | 13 | -2
CCOc1cc(C(=O)Nc2ccc(N3CCOCC3)cc2)cc(Br)c1OC | 32* | -4 | -6 | 0 | .
